Results from ChEMBL document CHEMBL3352269, “Discovery of 2-Pyridylpyrimidines as the First Orally Bioavailable GPR39 Agonists” (ACS Med Chem Lett, 2014).
The source made the active and inactive calls. The calls are words filed in the database; no cut-off is given here.

What was measured:
[1] = Hepatic clearance in rat liver microsomes; format: ADME
In short: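 Predicted hepatic clearance calculated from intrinsic clearance in rat liver microsomes.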

[2] = target: T1, G-protein coupled receptor 39 (Mus musculus, UniProt Q5U431); assay: Agonist activity at mouse GPR39 expressed in HEK293 cells by IP1 assay; format: functional, cell-based
T1 sequence (Q5U431 whole entry): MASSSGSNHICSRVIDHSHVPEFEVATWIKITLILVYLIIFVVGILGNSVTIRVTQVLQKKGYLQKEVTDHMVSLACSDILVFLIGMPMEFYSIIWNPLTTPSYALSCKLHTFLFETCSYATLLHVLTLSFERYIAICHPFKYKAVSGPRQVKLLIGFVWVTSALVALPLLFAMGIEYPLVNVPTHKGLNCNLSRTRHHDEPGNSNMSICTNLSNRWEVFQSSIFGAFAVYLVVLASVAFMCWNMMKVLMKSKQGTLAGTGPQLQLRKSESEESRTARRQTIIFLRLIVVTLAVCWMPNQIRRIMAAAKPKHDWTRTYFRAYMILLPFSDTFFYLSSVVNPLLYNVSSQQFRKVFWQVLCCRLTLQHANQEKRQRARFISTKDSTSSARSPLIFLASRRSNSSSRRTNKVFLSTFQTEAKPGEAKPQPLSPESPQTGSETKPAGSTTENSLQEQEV
In short: (§1)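 Gαq signalling read as inositol-1-phosphate (IP1) accumulation in HEK293 cells overexpressing human, mouse or rat GPR39. EC50 taken from an 11-point dose–response curve run in triplicate. Replicates range from 1 to 4, with standard deviation where available.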

[3] = target: T2, G-protein coupled receptor 39 (Homo sapiens, UniProt O43194); assay: Agonist activity at human GPR39 expressed in HEK293 cells by IP1 assay; format: functional, cell-based; in short: as §1
T2 sequence (O43194 whole entry): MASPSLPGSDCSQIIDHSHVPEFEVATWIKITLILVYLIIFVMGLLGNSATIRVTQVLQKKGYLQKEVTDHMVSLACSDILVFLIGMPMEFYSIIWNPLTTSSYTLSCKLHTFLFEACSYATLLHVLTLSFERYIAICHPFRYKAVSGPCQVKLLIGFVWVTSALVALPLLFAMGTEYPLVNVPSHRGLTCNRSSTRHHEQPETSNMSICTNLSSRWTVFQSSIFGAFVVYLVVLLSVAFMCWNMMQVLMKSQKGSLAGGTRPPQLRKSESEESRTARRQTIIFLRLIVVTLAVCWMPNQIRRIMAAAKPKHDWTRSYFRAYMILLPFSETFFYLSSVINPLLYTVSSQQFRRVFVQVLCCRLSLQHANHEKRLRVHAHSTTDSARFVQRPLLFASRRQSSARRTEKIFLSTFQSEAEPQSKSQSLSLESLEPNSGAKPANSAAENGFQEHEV

[4] = target: T2, G-protein coupled receptor 39; assay: Agonist activity at human GPR39 expressed in HEK293 cells by cAMP assay; format: functional, cell-based
In short: (§2)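 cAMP accumulation (Gαs signalling) in HEK293 cells overexpressing human GPR39. Dose–response curve run in triplicate, 1–16 replicates. EC50 derived from the curve. Percent efficacy is expressed relative to the cAMP response to 25 μM forskolin.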

[5] = target: T3, Protein Gpr39 (Rattus norvegicus, UniProt A6QR73); assay: Agonist activity at rat GPR39 expressed in HEK293 cells by IP1 assay; format: functional, cell-based; in short: as §1
T3 sequence (A6QR73 whole entry): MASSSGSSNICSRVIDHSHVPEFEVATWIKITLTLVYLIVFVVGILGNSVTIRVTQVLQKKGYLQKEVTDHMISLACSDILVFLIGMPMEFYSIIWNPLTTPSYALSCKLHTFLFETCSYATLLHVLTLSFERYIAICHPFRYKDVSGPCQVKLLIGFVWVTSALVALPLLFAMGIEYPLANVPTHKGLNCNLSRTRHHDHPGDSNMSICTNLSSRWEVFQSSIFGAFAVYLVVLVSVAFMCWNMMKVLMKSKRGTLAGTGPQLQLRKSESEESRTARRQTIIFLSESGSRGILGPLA

[6] = target: T4, G-protein coupled receptor 39 (Homo sapiens) (UniProt O43194); assay: Agonist activity at human GPR39 expressed in HEK293 cells by cAMP assay relative to forskolin; format: functional, cell-based; in short: as §2
T4 sequence (whole entry): T2 sequence (O43194 whole entry)

[7] = Clearance in Sprague-Dawley rat at 1 mg/kg, iv administered as single dose; format: ADME, organism-based; parameters: dose 1 mg/kg, route intravenous; conditions: in vivo
In short: (§3)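 Sprague–Dawley rats received a single iv dose of 1 mg/kg, with clearance measured, or an oral dose of 3 mg/kg, with bioavailability (F) measured.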

[8] = Oral bioavailability in Sprague-Dawley rat at 3 mg/kg; format: ADME, organism-based; conditions: in vivo; in short: as §3
[9] = target: T3, Protein Gpr39; assay: Agonist activity at rat GPR39 by IP1 assay; format: functional; in short: as §1
[10] = target: T2, G-protein coupled receptor 39; assay: Agonist activity at human GPR39 by IP1 assay; format: functional; in short: as §1
[11] = target: T1, G-protein coupled receptor 39; assay: Agonist activity at mouse GPR39 by IP1 assay; format: functional; in short: as §1
[12] = Aqueous solubility at pH 6.8; format: physicochemical
[13] = target: T4, G-protein coupled receptor 39 (Homo sapiens); assay: Agonist activity at human GPR39 expressed in HEK293 cells in presence of sub-EC50 dose of zinc chloride by IP1 assay; format: functional, cell-based
[14] = Cmax in C57BL/6 mouse at 30 mg/kg, po administered as single dose after 1 to 1.5 hrs by LC/MS/MS method; format: ADME, organism-based; parameters: dose 30 mg/kg, route oral; conditions: in vivo
[15] = Protein binding in mouse plasma; format: ADME, cell-free; conditions: read-out: PPB (converted)
[16] = Half life in C57BL/6 mouse at 10 mg/kg, po administered as single dose by LC/MS/MS method; format: ADME, organism-based; parameters: dose 10 mg/kg, route oral; conditions: in vivo
In short: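 Male C57BL/6 mice, separate study with a single 10 mg/kg dose. Half-life calculated from the plasma concentration profile.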

[17] = Plasma concentration in C57BL/6 mouse at 30 mg/kg, po concurrently dosed with 3 mg/kg, po DPP4 inhibitor PKF275-055 followed by glucose challenge after 1 hr post drug dose; format: ADME, organism-based
In short: (§4)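 Male C57BL/6 mice were dosed orally with compound together with a DPP-IV inhibitor. After 1 h they were challenged with oral glucose at 3 g/kg. Active GLP-1 and plasma exposure were measured 30 min later. One-way ANOVA with Dunnett's post-test against the vehicle group.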

[18] = Induction of GLP1 secretion in mouse STC1 cells incubated for 2 hrs by fluorescent bead based ELISA method; format: functional, cell-based; conditions: STC-1, 2 h
In short: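 Mouse enteroendocrine STC-1 cells, which express endogenous GPR39, were assayed for GLP-1 secretion over a dose–response run in triplicate. Maximal activity is expressed as fold increase in GLP-1 over the DMSO control.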

[19] = target: Neurotensin receptor type 1 (Homo sapiens, UniProt P30989); assay: Binding affinity to human neurotensin 1 receptor
Neurotensin receptor type 1, sequence (P30989 whole entry): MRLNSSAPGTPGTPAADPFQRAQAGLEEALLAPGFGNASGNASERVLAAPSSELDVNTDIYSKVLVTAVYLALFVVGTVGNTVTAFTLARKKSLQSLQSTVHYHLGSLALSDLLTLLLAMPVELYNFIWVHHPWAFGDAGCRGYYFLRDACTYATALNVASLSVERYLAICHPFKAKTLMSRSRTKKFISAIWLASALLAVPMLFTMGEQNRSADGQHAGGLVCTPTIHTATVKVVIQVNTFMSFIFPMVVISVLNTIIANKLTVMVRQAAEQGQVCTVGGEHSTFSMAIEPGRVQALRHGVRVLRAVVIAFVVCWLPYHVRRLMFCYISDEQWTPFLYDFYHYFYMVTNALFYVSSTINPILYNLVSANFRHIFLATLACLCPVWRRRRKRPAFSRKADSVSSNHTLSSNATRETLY

[20] = Protection against cytokine-induced cell death in rat INS-1E cells assessed as caspase 3/7 activity; format: functional, cell-based
In short: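 Rat insulinoma INS-1E cells (beta-cell phenotype) were treated with cytokines to induce cell death. Caspase 3/7 activity was the read-out. Dose–response run in triplicate.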

[21] = Cmax in C57BL/6 mouse at 100 mg/kg, po administered as single dose after 1 to 1.5 hrs by LC/MS/MS method; format: ADME, organism-based; parameters: dose 100 mg/kg, route oral; conditions: in vivo
[22] = tested on: Mus musculus; assay: Increase in GLP1 level in C57BL/6 mouse at 30 mg/kg, po concurrently dosed with 3 mg/kg, po DPP4 inhibitor PKF275-055 followed by glucose challenge after 1 hr post drug dose; format: functional; in short: as §4
[23] = target: Growth hormone secretagogue receptor type 1 (Homo sapiens, UniProt Q92847); assay: Binding affinity to human ghrelin receptor
Growth hormone secretagogue receptor type 1, sequence (Q92847 whole entry): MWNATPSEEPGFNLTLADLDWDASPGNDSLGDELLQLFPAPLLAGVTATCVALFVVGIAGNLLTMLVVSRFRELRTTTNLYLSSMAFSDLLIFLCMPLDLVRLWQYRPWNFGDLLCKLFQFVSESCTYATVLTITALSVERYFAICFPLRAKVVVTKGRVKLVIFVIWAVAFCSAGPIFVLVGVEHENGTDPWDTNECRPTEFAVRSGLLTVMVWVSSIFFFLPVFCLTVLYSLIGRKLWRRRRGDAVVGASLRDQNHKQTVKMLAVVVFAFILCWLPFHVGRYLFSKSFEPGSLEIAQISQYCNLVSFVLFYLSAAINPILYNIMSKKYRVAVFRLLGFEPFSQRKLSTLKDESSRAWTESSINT

[24] = Protein binding in rat plasma; format: ADME, cell-free; conditions: read-out: PPB (converted)
[25] = Cmax in C57BL/6 mouse at 10 mg/kg, po administered as single dose after 1 to 1.5 hrs by LC/MS/MS method; format: ADME, organism-based; parameters: dose 10 mg/kg, route oral; conditions: in vivo
[26] = Permeability from apical to basolateral side in human Caco2 cells; format: ADME, cell-based; conditions: Caco-2, read-out: permeability
[27] = Clearance in Sprague-Dawley rat at 2 mg/kg, iv administered as single dose; format: ADME, organism-based; parameters: dose 2 mg/kg, route intravenous; conditions: in vivo
In short: (§5)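 Sprague–Dawley rats received a single iv dose of 2 mg/kg or an oral dose of 5 mg/kg. Vehicle was 10% NMP, 30% PEG200 and 5% Solutol in water. Clearance was taken from the iv arm and bioavailability from the oral arm.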

[28] = Oral bioavailability in Sprague-Dawley rat at 5 mg/kg; format: ADME, organism-based; conditions: in vivo; in short: as §5

| SMILES | CLhep predicted [1] [mL/min/kg] | EC50 [2] [nM] | EC50 [3] [nM] | further results |
| --- | --- | --- | --- | --- |
| [Cl-].[Cl-].[Zn+2] [ZINC CHLORIDE] |  |  |  | EC50 [4]: 3600 nM; EC50 [5]: 4040 nM; Efficacy [6]: 48% |
| CNc1nc(NCc2ccc(S(C)(=O)=O)cc2)cc(-c2ccccn2)n1 | 34.1 | 185 | 36 | clearance [7]: 18 mL/min/kg; bioavailability [8]: 45% |
| O=S(=O)(NC[C@H]1CC[C@H](CNc2cc(-c3ccccn3)nc(NCC3CC3)n2)CC1)c1ccc(F)cc1 |  |  |  | Activity [13]: Active |
| CNc1nc(NCc2ccc(NS(C)(=O)=O)cc2Cl)cc(-c2ccccn2)n1 | 41.3 |  | 0.8 | EC50 [9]: 0.4 nM; EC50 [4]: 60 nM; EC50 [5]: 0.4 nM; Cmax [14]: 6.1 µM; fraction unbound [15]: 0.009; half-life [16]: 420 min; EC50 [10]: 0.8 nM; concentration at 1 h [17]: 1600 nM; EC50 [18]: 60 nM; IC50 [19]: > 30 µM; EC50 [20]: 20 nM; Cmax [21]: 25.3 µM; fold change (FC) [22]: 6; Efficacy [6]: 64%; IC50 [23]: > 30 µM; fraction unbound [24]: 0.007; Cmax [25]: 1400 nM |
| CNc1nc(NCC2CC2)cc(-c2ccccn2)n1 |  | 115 | 164 |  |
| CNc1nc(NCc2ccc(NC(C)=O)cc2)cc(-c2ccccn2)n1 | 35.9 | 2 | 5 | EC50 [4]: 550 nM; EC50 [5]: 2 nM; EC50 [18]: 4400 nM; EC50 [20]: 1200 nM; Efficacy [6]: 48% |
| CNc1nc(Nc2ccc(N(C)C(C)=O)cc2)cc(-c2ccccn2)n1 |  | 2610 | 1180 |  |
| O=S(=O)(NC[C@H]1CC[C@H](CNc2cc(-c3ccccn3)nc(NC3CC3)n2)CC1)c1cccc(F)c1 |  |  |  | EC50 [9]: 1 nM; clearance [27]: 42 mL/min/kg; EC50 [10]: 11 nM; EC50 [11]: 3 nM; bioavailability [28]: 25% |
| CNc1nc(NCC(C)(C)C)cc(-c2ccccn2)n1 |  | 365 | 73 |  |
| CN(C)c1nc(NCC2CC2)cc(-c2ccccn2)n1 |  | 6720 | > 25000 |  |
| FC(F)(F)Oc1ccc(CNc2nc(NCC3CC3)cc(-c3ccccn3)n2)cc1 |  | 22 | 600 |  |

Further lines, with some results ahead:

| CLhep predicted [1] [mL/min/kg] | EC50 [2] [nM] | EC50 [3] [nM] | SMILES | further results |
| --- | --- | --- | --- | --- |
| > 52.3 | 7 | 13 | CNc1nc(NCc2ccc(OC(F)(F)F)cc2)cc(-c2ccccn2)n1 |  |
|  | 1500 | 5000 | CC(C)(C)CNc1nc(NCC2CC2)cc(-c2ccccn2)n1 |  |
| > 52.3 | 17 | 81 | Cc1nc(NCc2ccc(Cl)cc2)cc(-c2ccccn2)n1 |  |
| 51.2 |  |  | O=S(=O)(NC[C@H]1CC[C@H](CNc2nc(NC3CC3)cc(-c3ccccn3)n2)CC1)c1cccc(F)c1 | EC50 [9]: 12 nM; EC50 [10]: 202 nM; EC50 [11]: 4 nM; solubility [12]: < 5 µM |
| > 52.3 | 1 | 60 | FC(F)(F)CNc1nc(NCc2ccc(Cl)cc2)cc(-c2ccccn2)n1 |  |
|  | 304 | 87 | CNc1nc(NCc2ccncc2)cc(-c2ccccn2)n1 |  |
|  | 3 | 15 | CNc1nc(NCc2ccc(Cl)cc2)cc(-c2ccccn2)n1 |  |
| > 52.3 | 0.5 | 0.8 | CNc1nc(NCc2ccc(Cl)cc2Cl)cc(-c2ccccn2)n1 |  |
| 31.9 | 8 | 30 | CNC(=O)c1ccc(CNc2cc(-c3ccccn3)nc(NC)n2)cc1 |  |
|  | 10000 | 2200 | COCCNc1nc(NCC2CC2)cc(-c2ccccn2)n1 |  |
| > 52.3 | 34 | 25 | CNc1nc(NC2(c3ccc(Cl)cc3)CCC2)cc(-c2ccccn2)n1 |  |
| 33.6 | 8 | 3 | CNc1nc(NCc2ccc(NS(C)(=O)=O)cc2)cc(-c2ccccn2)n1 | EC50 [4]: 180 nM; EC50 [5]: 3 nM; concentration at 1 h [17]: 2000 nM; EC50 [18]: 1300 nM; Papp A→B [26]: 6.9 ×10⁻⁶ cm/s; EC50 [20]: 400 nM; fold change (FC) [22]: <2; Efficacy [6]: 55% |
| 25.9 |  | 1 | CNc1nc(NCc2ccc(NC(C)=O)cc2F)cc(-c2ccccn2)n1 | EC50 [4]: 350 nM; EC50 [5]: 0.6 nM; EC50 [18]: 200 nM; EC50 [20]: 40 nM; Efficacy [6]: 55% |
|  | 10 | 11 | CNc1nc(NCC2CCCCC2)cc(-c2ccccn2)n1 |  |
|  | 10000 | 22000 | c1ccc(-c2cc(NCC3CC3)ncn2)nc1 |  |
